A selection: hits, their analogues and other compounds. The true share with any hit is near 1.4%.
HIF act – HIF pathway transcriptional activation; actives 0.32% (n = 300,000); AID 1910; activation, % at 7.5 µM (by protocol); U2OS HRE-luciferase reporter, luminescence; normalized: DMSO 0%, desferrioxamine 100%;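 active = mean activation of at least 10% of the iron chelator positive control signal, with at least half of replicates also reaching 10%; inconclusive = mean and replicate majority disagree about reaching 10%; inactive = mean and most replicates under 10%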
SUMO Mot1 rescue – blocks SUMOylation pathway, rescuing yeast Mot1-301 growth; S. cerevisiae Mot1-301 growth rescue, ATP luminescence, 38.5C; percent above DMSO median, 100 means doubled; growth rescue, % at 18.8 µM; actives 1% (n = 320,000); AID 2716;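 active = every valid replicate shows activation above 250% relative to neutral control wells; inactive = the rest, any valid replicate at or below 250%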
T cell HTS – modulates CD8 T cell binding to vesicles; response (vesicle binding), % at 7 µM; AID 2052; 2C CD8+ T cell-vesicle binding, flow cytometry; active compounds read low; actives 0.068% (n = 330,000);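 active = response, share of CD8 T cells binding vesicles, and their 90th percentile fluorescence all below set limits, cut at about 80% in these data, passing the limit was not always enough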;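 also: values below 100% mean blocked vesicle binding to the CD8+ T cells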
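material = purified 2C TCR transgenic mouse naive CD8+ T cells | controls = Unloaded micro-vesicles (low), QL9 vesicles with 0.7% DMSO (high) | detection = cytometric PE anti-B7-1 and Alexa647 anti-CD8 signals after 1% paraformaldehyde fixation | incubation = binding step 1.5 h, 37 °C, antibody labelling 20 min, ice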
GASC-1 inh – inhibitors of human GASC-1 (JMJD2C) demethylase. Q9H3R0. actives 0.069% (n = 330,000). inhibition, % at 2.35 µM. GST-JMJD2C(1-420) H3K9me3 demethylation, DELFIA europium. AID 2099;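 active = more than half of a compound's replicate wells show inhibition beyond 50%, single wells judged on their own value; inconclusive = some, but no more than half, of replicates pass 50% inhibition; inactive = no replicate passes 50% inhibition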;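 also: signal counts dimethyl H3K9 product captured on neutravidin plate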
Target sequence (Q9H3R0 1-420 limits assumed): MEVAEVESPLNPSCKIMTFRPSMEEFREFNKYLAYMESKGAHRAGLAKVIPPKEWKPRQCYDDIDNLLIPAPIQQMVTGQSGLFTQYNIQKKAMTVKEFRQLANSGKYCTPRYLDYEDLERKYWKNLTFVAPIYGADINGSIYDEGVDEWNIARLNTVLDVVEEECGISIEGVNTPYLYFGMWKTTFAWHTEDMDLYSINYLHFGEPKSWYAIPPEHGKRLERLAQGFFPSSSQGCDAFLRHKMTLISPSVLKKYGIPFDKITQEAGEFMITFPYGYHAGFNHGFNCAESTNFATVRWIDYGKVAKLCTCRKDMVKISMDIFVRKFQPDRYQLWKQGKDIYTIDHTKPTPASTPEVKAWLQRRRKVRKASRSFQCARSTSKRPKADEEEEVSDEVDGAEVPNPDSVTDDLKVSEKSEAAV
Yeast Mot1 SUMO – inhibits SUMO pathway, affecting Mot1-301 yeast growth | S. cerevisiae Mot1-301 galactose growth, ATP luminescence, 24 h; -100 = growth of slx-deleted rescue strain | AID 493004 | 2,300 tested, under 10 active | growth activity, percent, % at 42 µM | shares compounds with SUMO Mot1 rescue;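 active = Signal drops as the depositor expects, and the fitted half-maximal dose is no more than ten times the top valid tested dose; inconclusive = Poor fit, or a flat curve whose signal drops by 30% to 70%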;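 also: more negative values mean stronger growth rescue toward the control strain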
Each line names hits and unclear results; the compound was inactive in the other large screens (follow-up assays come after a bar, where shown).

Cc1cccc(N2C(=O)NC(=O)/C(=C\C=C\c3ccco3)C2=O)c1	none
COCc1cc(OC(=O)N(C)C)nc2c1c(C)nn2C	GASC-1 inh 63
C/C(=N\N1CCCCCC1)c1c(O)n(-c2ccc(C)cc2)c(=O)[nH]c1=O	none
CC(C)c1oc(=O)cc2c1[C@@H](O)[C@H]1OC(=O)[C@@]3(C)C[C@@H](O)[C@@H](O)[C@@]2(C)C13 (some centres not stated)	none
CCOP(=O)(OCC)C(C)(C)NC(=O)C(Cl)(Cl)Cl	none
CCOc1ccccc1CN1CCCC(C(=O)c2cc(F)ccc2F)C1 (configuration not stated)	none
CCOC(=O)CC(NC(=O)C(Cc1ccc(N(CCCl)CCCl)cc1)NC(C)=O)C(=O)OCC (configuration not stated)	T cell HTS 33
C=C1C2C[C@@]3([C@@H]1O)[C@@H](C[C@@H]2O)[C@@]12C4[C@@H]3C[C@@H]1[C@@](C)(CC[C@@H]2O)CN4CC	SUMO Mot1 rescue 405 (no result: HIF act, GASC-1 inh) | Yeast Mot1 SUMO inactive
COC(=O)c1ccccc1-n1c(C)nc2ccccc2c1=O	none (no result: HIF act, GASC-1 inh)
OC[C@@H](O)CCl	SUMO Mot1 rescue 360 | Yeast Mot1 SUMO inactive
CC(C)CCC1(CN2CCCC2=O)C(=O)NC(=O)NC1=O	none
C=CCn1c(O)c(C(CC)=NCc2cc(OC)cc(OC)c2)c(=O)[nH]c1=O	none
Cc1ccc(C[n+]2c(-c3ccc(C)cc3)cc(-c3ccc(C)cc3)cc2-c2ccc(C)cc2)cc1	SUMO Mot1 rescue 280
C[C@H](NC(=O)N1C[C@H]2C[C@@H](C1)c1cccc(=O)n1C2)C(=O)Nc1ccc(F)c(F)c1	none
CC/C(=N\N1CCCCCC1)c1c(O)n(-c2ccc(C)cc2)c(=O)[nH]c1=O	HIF act 12
CC1CCCCN1Cc1ccc(Cl)nc1 (configuration not stated)	none
CN1C(=O)C(Cc2ccsc2)C(=O)N(C)C1=O	GASC-1 inh 74
CCC(=NCc1cc(OC)cc(OC)c1)c1c(O)[nH]c(=O)[nH]c1=O	HIF act 66
COc1cccc(-c2sc3ccccc3c2-c2ccc(OCCN3CCOCC3)cc2)c1	SUMO Mot1 rescue 462 (no result: HIF act)
COCCCNC(=O)c1c(NC(=O)c2ccco2)n(Cc2ccccc2)c2nc3ccccc3nc12	none
O=C1NC(=O)C(Sc2ccccc2[N+](=O)[O-])C(=O)N1	GASC-1 inh 69
CCOC(=O)N1CCC(NC(=O)CCc2nc(C3=CCN(C)CC3)no2)CC1	GASC-1 inh 53 (no result: SUMO Mot1 rescue)
COCCNC(=O)c1c(NC(=O)c2ccc(Br)o2)n(Cc2ccccc2)c2nc3ccccc3nc12	SUMO Mot1 rescue 830
Cc1ccc(-c2cc(-c3ccc(C)cc3)[n+](-c3ccc(C(=O)O)cc3)c(-c3ccc(C)cc3)c2)cc1	none
COc1cc(Br)cc(CN2CCN(C)CC2)c1O	GASC-1 inh 59 (no result: HIF act)
COc1ccc(N/N=C/c2c(O)n(-c3ccc(C)c(C)c3)c(=O)[nH]c2=O)cc1	none
CC12CN3CC(C)(CN(C1)C31CCOCC1)C2=O	none
O=C1C2CCCN2C(c2cccnc2)N1c1nccs1 (configuration not stated)	none
Cc1ncc(CN2CCCC(C(=O)c3cccc(OC(C)C)c3)C2)s1 (configuration not stated)	SUMO Mot1 rescue 295
Cc1ccc2nc3c(cc2c1)CC1(C(=O)N(C)C(=O)N(C)C1=O)C1COCCN31 (configuration not stated)	none
O=C(O)C1C(C(=O)O)C2(Cl)C(Cl)=C(Cl)C1(Cl)C2(Cl)Cl (configuration not stated)	SUMO Mot1 rescue 400 (no result: HIF act) | Yeast Mot1 SUMO inactive
COC(=O)c1cn(C(=O)c2cccc3ccccc23)c2ccccc12	SUMO Mot1 rescue 490 | Yeast Mot1 SUMO inactive
CC(C#N)CCC#N (configuration not stated)	none (no result: HIF act)
CC1(C)C[C@H]2C=C(C=O)[C@]3(C=O)C[C@]3(C)[C@H]2C1	SUMO Mot1 rescue 358
C1=CC(Cc2cncs2)c2ccccc21 (configuration not stated)	none (no result: HIF act)
COC(=O)CC(NC(=S)N1CC2C[C@@H](C1)Cn1c2cccc1=O)C(=O)OC (some centres not stated)	none
Cc1ccc(-n2c(O)c(/C=N/Nc3ccccc3)c(=O)[nH]c2=O)cc1C	SUMO Mot1 rescue 310
CCN1CCN(C(=O)COc2ccc3oc4c(c3c2)CCCC4)CC1	none (no result: HIF act)
O=C(C1CC(=O)N(C2CCCCCCC2)C1)N1CCC2(CC1)OCCO2 (configuration not stated)	none
CCCCn1c(=O)c(C(=O)NCc2ccncc2)c(O)c2ccccc21	T cell HTS 78
CCOc1ccc(-n2c(O)c(/C=C3\C=Nc4ccccc43)c(=O)[nH]c2=O)cc1	SUMO Mot1 rescue 297
COC(=O)C1CN(C#N)N(c2ccc(Cl)cc2)C12c1ccccc1-c1ccccc12 (configuration not stated)	SUMO Mot1 rescue 792 | Yeast Mot1 SUMO inactive
CN1C(=O)C(Cc2cccs2)C(=O)N(C)C1=O	none
CC(C)(C)C(=O)O[C@H]1CC[C@@]2(C)C(=CC(=O)C3C2CC[C@]2(C)C(=O)[C@@H](F)CC32)C1 (some centres not stated)	none (no result: HIF act)
Cc1ccc2nc3c(cc2c1)CC1(C(=O)N(C)C(=O)N(C)C1=O)C1CCCCN31 (configuration not stated)	GASC-1 inh 56
CC1(C)C(C(=O)N2CCN(c3ccc(Cl)cc3)CC2)C1(C)C	none (no result: T cell HTS)
CC(=NCC1CCCO1)c1c(O)n(-c2ccc(Cl)cc2)c(=O)[nH]c1=O (configuration not stated)	SUMO Mot1 rescue 547
CCOC(=O)c1c(NS(=O)(=O)c2ccccc2)n(CCCOC)c2nc3ccccc3nc12	HIF act 455
Cc1cc(=O)oc2cc(OCC(=O)N3CCN(Cc4ccc5c(c4)OCO5)CC3)ccc12	none
CCOP(=O)(C#CC(C)(C)C)C1(O)CCCCC1 (configuration not stated)	HIF act 98
O=C(c1cccnc1)c1cc2ccccc2[nH]1	HIF act 16
Cc1cccc(N2C(=O)NC(=O)/C(=C/c3ccc([N+](=O)[O-])o3)C2=O)c1	GASC-1 inh 55 (no result: HIF act)
COc1ccc(OC)c(-n2c(O)c(/C=C3\C=Nc4ccccc43)c(=O)[nH]c2=O)c1	none
CCN1CCN(c2ccc([N+](=O)[O-])cc2C=C2C(=O)NC(=O)NC2=O)CC1	HIF act 24, GASC-1 inh 57
Cc1nc2c(=O)n(C)c(=O)nc-2n(C)n1	GASC-1 inh 92
O=C(O)C1C2CCC(O2)C1C(=O)NC1CCCCC1 (configuration not stated)	none
CN1CCN(c2nc(N)c(Br)c(Cl)n2)CC1	none
CC(=O)N1CCN(c2ccc([N+](=O)[O-])cc2C=C2C(=O)NC(=O)NC2=O)CC1	GASC-1 inh inconclusive

Screening results (PubChem)
